From ChEMBL document CHEMBL3792310, “Amine-free melanin-concentrating hormone receptor 1 antagonists: Novel non-basic 1-(2H-indazole-5-yl)pyridin-2(1H)-one derivatives and mitigation of mutagenicity in Ames test” (Bioorg Med Chem, 2016)
Blank lines part the entries; values can stand above or below the compound they belong to. Activity calls are given as the source filed them. No cut-off for these calls is given here.

Legend:
[1] = target: T1, Melanin-concentrating hormone receptor 1 (Homo sapiens, UniProt Q99705); test: Displacement of [125I]-MCH(4 to 19) from human MCHR1 expressed in CHO cell membranes after 1 hr liquid scintillation counting
[2] = target: Melanin-concentrating hormone receptor 1 (Rattus norvegicus, UniProt P97639); test: Displacement of [125I]-MCH(4 to 19) from rat MCHR1 expressed in CHO cell membranes after 1 hr by liquid scintillation counting
Salmonella typhimurium [3] = test: Mutagenicity in Salmonella typhimurium TA1537 assessed as increase in number of revertant colony up to 5000 ug/plate by Ames test in absence of S9 fraction; assay type: toxicity, organism-based; details: salmonella enterica subsp. enterica serovar typhimurium
Summary of the method: (§1)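 Ames test in Salmonella typhimurium TA1537, with and without S9 metabolic activation. A positive call is a more than two-fold increase in revertant colonies over vehicle control.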

Salmonella typhimurium [4] = test: Mutagenicity in Salmonella typhimurium TA1537 assessed as increase in number of revertant colony at 250 ug/plate by Ames test in absence of S9 fraction; assay type: toxicity, organism-based; details: salmonella enterica subsp. enterica serovar typhimurium; summary of the method: as §1
Salmonella typhimurium [5] = test: Mutagenicity in Salmonella typhimurium TA1537 at 250 ug by Ames test in presence of S9 fraction; assay type: toxicity, organism-based, Salmonella enterica subsp. enterica serovar Typhimurium; summary of the method: as §1
[6] = AUC(0 to 8 hrs) in Sprague-Dawley rat at 1 mg/kg, po administered through cassette dosing by LC/MS/MS analysis; assay type: ADME, organism-based; set-up: dose 1 mg/kg, route oral; details: in vivo
Summary of the method: (§2)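 Male SD rats, eight weeks old, fed; cassette dosing iv at 0.1 mg/kg or po at 1 mg/kg as a suspension in 0.5% methylcellulose, n = 3. Plasma taken from blood, deproteinized with acetonitrile, centrifuged, and the supernatant measured by LC/MS/MS. AUC covers 0–8 h.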

[7] = Oral bioavailability in Sprague-Dawley rat plasma at 1 mg/kg administered through cassette dosing by LC/MS/MS analysis; assay type: ADME, organism-based; summary of the method: as §2
[8] = Cmax in Sprague-Dawley rat at 1 mg/kg, po administered through cassette dosing by LC/MS/MS analysis; assay type: ADME, organism-based; set-up: dose 1 mg/kg, route oral; details: in vivo; summary of the method: as §2
[9] = Total plasma clearance in Sprague-Dawley rat at 0.1 mg/kg, iv administered through cassette dosing by LC/MS/MS analysis; assay type: ADME, organism-based; summary of the method: as §2
[10] = target: T1, Melanin-concentrating hormone receptor 1; test: Antagonist activity at human MCHR1 expressed in CHO cells assessed as inhibition of MCH-stimulated Ca2+ mobilization measured every 2 secs by fluorometric analysis; assay type: functional, cell-based
Summary of the method: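 Human MCHR1 stably transfected into CHO dhfr− cells; clone no.4 used. Cells seeded at 20000/well, cultured about 24 h at 37 °C in 5% CO2, loaded with Fluo4 dye for 30 min. Compound in 10 mM HEPES pH 7.4 buffer with 0.1% BSA added first, then MCH(4–19) at 2 nM final. Fluorescence read at 2 s intervals; inhibition % taken against ligand-only and DMSO-only wells.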

[11] = Volume of distribution at steady state in Sprague-Dawley rat at 0.1 mg/kg, iv administered through cassette dosing by LC/MS/MS analysis; assay type: ADME, organism-based; details: in vivo, read-out: Vdss; summary of the method: as §2
[12] = Tmax in Sprague-Dawley rat at 1 mg/kg, po administered through cassette dosing by LC/MS/MS analysis; assay type: ADME, organism-based; details: in vivo; summary of the method: as §2
Salmonella typhimurium [13] = test: Mutagenicity in Salmonella typhimurium TA1537 assessed as increase in number of revertant colony at 313 ug/plate by Ames test in absence of S9 fraction; assay type: toxicity, organism-based; details: salmonella enterica subsp. enterica serovar typhimurium
[14] = Ratio of drug level in brain to plasma in po dosed DIO-F344/Jcl rat; assay type: ADME, organism-based; details: read-out: BPR
Rattus norvegicus [15] = test: Antiobesity activity in DIO-F344/Jcl rat assessed as reduction in body weight at 3 mg/kg, po dosed for 2 weeks and measured every 2 or 3 days relative to vehicle control; assay type: functional, organism-based
Summary of the method: (§3)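 DIO-F344 rats, 48 weeks old, habituated and grouped as for the acute study. Dosed orally once daily for 2 weeks at 2 mL/kg in 0.5% methylcellulose, 1–3 h before dark onset, after body weight measurement; n = 6. Sibutramine positive control. Food intake read every 2 or 3 days. Body weight change is taken as percent of initial weight; mean and SD reported.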

Cytochrome P450 3A4 = Cytochrome P450 3A4 (Homo sapiens, UniProt P08684); test: Reversal inhibition of CYP3A4 (unknown origin) at 10 uM; assay type: ADME
Cytochrome P450 2C8 = target: T2, Cytochrome P450 2C8 (Homo sapiens, UniProt P10632); test: Reversal inhibition of CYP2C8 (unknown origin) at 10 uM; assay type: ADME
T2 sequence (P10632 whole entry): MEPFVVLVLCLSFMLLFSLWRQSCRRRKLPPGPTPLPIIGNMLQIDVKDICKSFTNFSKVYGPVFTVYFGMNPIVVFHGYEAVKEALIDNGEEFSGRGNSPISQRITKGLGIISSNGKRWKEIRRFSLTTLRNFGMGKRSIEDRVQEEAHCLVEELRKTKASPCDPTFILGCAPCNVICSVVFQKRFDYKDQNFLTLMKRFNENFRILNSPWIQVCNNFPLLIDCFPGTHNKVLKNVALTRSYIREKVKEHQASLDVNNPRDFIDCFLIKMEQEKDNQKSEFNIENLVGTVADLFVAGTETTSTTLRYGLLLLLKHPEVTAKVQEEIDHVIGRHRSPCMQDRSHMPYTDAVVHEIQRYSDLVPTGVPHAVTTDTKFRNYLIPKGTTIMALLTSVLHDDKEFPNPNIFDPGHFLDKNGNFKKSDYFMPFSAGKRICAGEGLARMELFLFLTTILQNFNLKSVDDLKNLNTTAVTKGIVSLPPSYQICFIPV

Rattus norvegicus [16] = test: Anorectic effect in DIO-F344/Jcl rat assessed as reduction in cumulative food intake at 5 mg/kg, po administered once daily for 2 weeks measured during compound dosing; set-up: scale not given: the % may be the effect or the level left
Mus musculus [17] = species on record: Mus musculus; test: Toxicity in MCHR deficient mouse assessed as effect on food intake; assay type: organism-based; details: in vivo
Cytochrome P450 2D6 = Cytochrome P450 2D6 (Homo sapiens, UniProt P10635); test: Reversal inhibition of CYP2D6 (unknown origin) at 10 uM; assay type: ADME
Rattus norvegicus [18] = test: Antiobesity activity in DIO-F344/Jcl rat assessed as reduction in body weight at 5 mg/kg, po dosed for 2 weeks and measured every 2 or 3 days relative to vehicle control; assay type: functional; set-up: scale not given: the % may be the effect or the level left; summary of the method: as §3
Rattus norvegicus [19] = test: Antiobesity activity in DIO-F344/Jcl rat assessed as reduction in body weight at 10 mg/kg, po dosed for 2 weeks and measured every 2 or 3 days relative to vehicle control; assay type: functional; set-up: scale not given: the % may be the effect or the level left; summary of the method: as §3
Rattus norvegicus [20] = test: Anorectic effect in DIO-F344/Jcl rat at 3 mg/kg, po administered for 2 days started 2 hrs prior to onset of dark period measured during compound dosing; assay type: functional
Summary of the method: (§4)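 Male DIO-F344/Jcl rats, 44 weeks old, on high-fat diet from 5 weeks of age. Singly housed on powder high-fat diet and habituated to oral dosing with tap water, then grouped by day-0 food intake and body weight. Oral dosing at 2 mL/kg in 0.5% methylcellulose 2 h before dark onset for 2 days, n = 6. Two-day food intake is expressed as inhibition rate versus vehicle.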

Rattus norvegicus [21] = test: Anorectic effect in DIO-F344/Jcl rat assessed as reduction in cumulative food intake at 10 mg/kg, po administered once daily for 2 weeks measured during compound dosing; set-up: scale not given: the % may be the effect or the level left
Rattus norvegicus [22] = test: Trough plasma concentration in DIO-F344/Jcl rat at 10 mg/kg, po; assay type: ADME, organism-based; details: in vivo, read-out: Cmin
Rattus norvegicus [23] = test: Anorectic effect in DIO-F344/Jcl rat at 10 mg/kg, po administered for 2 days started 2 hrs prior to onset of dark period measured during compound dosing; assay type: functional; summary of the method: as §4
Mus musculus [24] = species on record: Mus musculus; test: Anorectic effect in wild type mouse assessed as reduction in food intake; assay type: functional, organism-based
Cytochrome P450 2C9 = Cytochrome P450 2C9 (Homo sapiens, UniProt P11712); test: Reversal inhibition of CYP2C9 (unknown origin) at 10 uM; assay type: ADME
[25] = Fraction unbound in DIO-F344/Jcl rat plasma at 10 mg/kg, po; assay type: ADME, organism-based
Plasma = test: Unbound plasma concentration in DIO-F344/Jcl rat at 10 mg/kg, po; assay type: ADME, organism-based; details: in vivo
Cytochrome P450 1A2 = target: T3, Cytochrome P450 1A2 (Homo sapiens, UniProt P05177); test: Reversal inhibition of CYP1A2 (unknown origin) at 10 uM; assay type: ADME
T3 sequence (P05177 whole entry): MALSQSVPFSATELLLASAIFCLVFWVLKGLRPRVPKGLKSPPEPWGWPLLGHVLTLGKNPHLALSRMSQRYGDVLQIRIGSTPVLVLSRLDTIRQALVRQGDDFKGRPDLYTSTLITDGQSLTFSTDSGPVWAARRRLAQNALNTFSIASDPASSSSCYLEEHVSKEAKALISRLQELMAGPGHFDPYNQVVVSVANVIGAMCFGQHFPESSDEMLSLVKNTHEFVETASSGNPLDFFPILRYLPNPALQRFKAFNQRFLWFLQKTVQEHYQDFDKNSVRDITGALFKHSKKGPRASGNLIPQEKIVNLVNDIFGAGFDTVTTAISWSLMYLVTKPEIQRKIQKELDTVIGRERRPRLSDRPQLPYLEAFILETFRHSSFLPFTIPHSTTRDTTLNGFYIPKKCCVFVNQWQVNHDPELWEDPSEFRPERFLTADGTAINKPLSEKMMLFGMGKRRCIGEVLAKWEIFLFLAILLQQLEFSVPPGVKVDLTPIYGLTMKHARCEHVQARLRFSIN

T1 sequence (Q99705 whole entry): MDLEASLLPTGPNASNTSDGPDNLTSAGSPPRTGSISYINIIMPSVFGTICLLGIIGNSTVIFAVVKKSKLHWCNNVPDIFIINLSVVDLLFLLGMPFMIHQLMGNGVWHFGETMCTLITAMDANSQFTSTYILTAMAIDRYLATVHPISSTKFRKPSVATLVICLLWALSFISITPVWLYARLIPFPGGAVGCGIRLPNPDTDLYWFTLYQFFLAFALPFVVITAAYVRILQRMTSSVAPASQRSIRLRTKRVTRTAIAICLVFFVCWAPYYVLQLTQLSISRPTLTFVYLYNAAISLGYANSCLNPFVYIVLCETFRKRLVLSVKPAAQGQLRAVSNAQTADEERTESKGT
Chain of Melanin-concentrating hormone receptor 1 (Rattus norvegicus, UniProt P97639) (P97639 whole entry): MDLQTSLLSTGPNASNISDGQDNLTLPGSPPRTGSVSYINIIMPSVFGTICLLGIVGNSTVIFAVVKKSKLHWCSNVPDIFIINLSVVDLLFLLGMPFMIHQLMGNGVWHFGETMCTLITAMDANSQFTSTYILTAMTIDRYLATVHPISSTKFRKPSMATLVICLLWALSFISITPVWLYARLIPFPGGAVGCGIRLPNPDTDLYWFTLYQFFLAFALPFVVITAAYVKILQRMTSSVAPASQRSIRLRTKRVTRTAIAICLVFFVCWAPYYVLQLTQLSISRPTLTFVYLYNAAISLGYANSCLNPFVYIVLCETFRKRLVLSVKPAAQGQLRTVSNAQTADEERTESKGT
Chain of Cytochrome P450 2D6 (P10635 whole entry): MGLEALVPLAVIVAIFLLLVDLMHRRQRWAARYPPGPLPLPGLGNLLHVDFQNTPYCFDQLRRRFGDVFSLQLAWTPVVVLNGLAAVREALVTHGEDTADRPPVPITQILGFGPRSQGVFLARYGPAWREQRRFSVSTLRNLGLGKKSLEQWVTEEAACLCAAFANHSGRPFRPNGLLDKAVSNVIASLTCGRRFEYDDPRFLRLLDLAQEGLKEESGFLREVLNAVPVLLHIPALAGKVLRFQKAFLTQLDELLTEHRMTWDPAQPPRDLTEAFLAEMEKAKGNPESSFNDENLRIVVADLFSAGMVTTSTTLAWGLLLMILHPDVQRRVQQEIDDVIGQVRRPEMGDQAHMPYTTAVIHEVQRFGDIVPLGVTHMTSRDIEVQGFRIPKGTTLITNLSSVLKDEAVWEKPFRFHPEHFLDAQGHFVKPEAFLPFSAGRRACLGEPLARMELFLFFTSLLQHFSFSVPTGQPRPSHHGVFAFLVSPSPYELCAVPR
Chain of Cytochrome P450 3A4 (P08684 whole entry): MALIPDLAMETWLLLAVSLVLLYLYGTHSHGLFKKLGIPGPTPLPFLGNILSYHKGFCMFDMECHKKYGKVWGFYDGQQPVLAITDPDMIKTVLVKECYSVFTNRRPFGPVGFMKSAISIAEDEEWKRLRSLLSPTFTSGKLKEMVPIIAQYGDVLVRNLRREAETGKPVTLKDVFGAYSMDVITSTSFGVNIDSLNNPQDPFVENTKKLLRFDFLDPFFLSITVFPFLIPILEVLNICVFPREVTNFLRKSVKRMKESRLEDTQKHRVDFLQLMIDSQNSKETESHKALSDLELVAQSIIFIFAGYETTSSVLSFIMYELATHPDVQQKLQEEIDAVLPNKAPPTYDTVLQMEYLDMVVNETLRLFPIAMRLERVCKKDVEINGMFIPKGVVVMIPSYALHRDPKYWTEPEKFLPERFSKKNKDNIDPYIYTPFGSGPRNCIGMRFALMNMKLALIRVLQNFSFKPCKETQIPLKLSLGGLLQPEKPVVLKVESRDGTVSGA
Chain of Cytochrome P450 2C9 (P11712 whole entry): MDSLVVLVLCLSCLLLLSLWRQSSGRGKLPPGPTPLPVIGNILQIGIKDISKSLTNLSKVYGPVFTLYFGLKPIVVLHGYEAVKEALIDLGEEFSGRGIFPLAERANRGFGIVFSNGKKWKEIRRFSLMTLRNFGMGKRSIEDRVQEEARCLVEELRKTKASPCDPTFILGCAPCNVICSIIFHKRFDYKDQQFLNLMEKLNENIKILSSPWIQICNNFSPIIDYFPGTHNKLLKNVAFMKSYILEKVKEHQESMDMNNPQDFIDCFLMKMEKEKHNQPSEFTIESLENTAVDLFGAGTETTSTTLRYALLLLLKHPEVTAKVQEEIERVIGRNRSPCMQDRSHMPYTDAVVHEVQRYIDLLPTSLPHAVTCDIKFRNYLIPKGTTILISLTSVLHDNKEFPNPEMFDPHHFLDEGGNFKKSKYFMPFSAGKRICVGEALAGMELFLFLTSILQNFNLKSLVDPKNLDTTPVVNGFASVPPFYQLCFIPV

IC50 [1]: 74 nM | IC50 [2]: 38 nM
SMILES: Cc1c2cc(-n3ccc(OCc4cc(C(F)(F)F)cs4)cc3=O)ccc2nn1C

IC50 [1]: 43 nM | IC50 [2]: 35 nM
SMILES: Cc1c2cc(-n3ccc(OCc4ccc(F)cc4)cc3=O)ccc2nn1C1CC1
Activity (Salmonella typhimurium [3]): Non-toxic

IC50 [1]: 35 nM | IC50 [2]: 36 nM
SMILES: Cc1c2cc(-n3ccc(OCc4ccc(Cl)cc4)cc3=O)ccc2nn1C
fold change (FC) (Salmonella typhimurium [4]): 2 | Activity (Salmonella typhimurium [5]): Non-toxic

IC50 [1]: 99 nM
SMILES: Cc1nn(C)c2ccc(-n3ccc(OCc4ccc(Cl)cc4)cc3=O)cc12

IC50 [1]: 230 nM | IC50 [2]: 130 nM
SMILES: Cc1c2cc(-n3ccc(OCc4csc(C(F)(F)F)n4)cc3=O)ccc2nn1C

IC50 [1]: 69 nM
SMILES: Cc1c(C2CC2)nn2ccc(-n3ccc(OCc4ccc(Cl)cc4)cc3=O)cc12

IC50 [1]: 130 nM | IC50 [2]: 76 nM
SMILES: Cc1c2cc(-n3ccc(OCc4nc(C(F)(F)F)cs4)cc3=O)ccc2nn1C

IC50 [1]: 170 nM | IC50 [2]: 90 nM
SMILES: Cc1c2cc(-n3ccc(OCc4ccc(C(F)(F)F)s4)cc3=O)ccc2nn1C

IC50 [1]: 210 nM | IC50 [2]: 130 nM
SMILES: CCCn1nc2ccc(-n3ccc(OCc4ccc(Cl)cc4)cc3=O)cc2c1C

AUC(0-t) at 6 h [6]: 1810 ng·h/mL | bioavailability [7]: 37% | IC50 [1]: 31 nM | IC50 [2]: 23 nM | Cmax [8]: 291 ng/mL | clearance [9]: 3.45 mL/min/kg | IC50 [10]: 33 nM | Vd [11]: 0.676 L/kg | Tmax [12]: 4 h
SMILES: Cc1c2cc(-n3ccc(OCc4ccc(Cl)cc4)cc3=O)ccc2nn1C1CC1
Activity (Salmonella typhimurium [3]): Non-toxic

IC50 [1]: 140 nM | IC50 [2]: 65 nM
SMILES: CCn1nc2ccc(-n3ccc(OCc4ccc(Cl)cc4)cc3=O)cc2c1C

IC50 [1]: 90 nM | IC50 [2]: 70 nM
SMILES: Cc1c2cc(-n3ccc(OCc4csc(C(F)(F)F)c4)cc3=O)ccc2nn1C
fold change (FC) (Salmonella typhimurium [13]): 2

IC50 [1]: 110 nM | IC50 [2]: 76 nM
SMILES: Cc1c2cc(-n3ccc(OCc4ccc(F)cc4)cc3=O)ccc2nn1C
Activity (Salmonella typhimurium [3]): Non-toxic

IC50 [1]: 150 nM
SMILES: Cn1c(C2CC2)cc2ccc(-n3ccc(OCc4ccc(Cl)cc4)cc3=O)cc21

Kp [14]: 0.66 | AUC(0-t) at 6 h [6]: 2880 ng·h/mL | inhibition (INH) (Cytochrome P450 3A4): Not Active | inhibition (INH) (Cytochrome P450 2C8): Not Active | bioavailability [7]: 78% | inhibition (INH) (Cytochrome P450 2D6): Not Active | IC50 [1]: 38 nM | IC50 [2]: 26 nM | Cmax [8]: 426 ng/mL | clearance [9]: 4.93 mL/min/kg | IC50 [10]: 79 nM | concentration (Rattus norvegicus [22]): 3.36 µM | Vd [11]: 0.949 L/kg | inhibition (INH) (Cytochrome P450 2C9): Not Active | fraction unbound [25]: 0.022 | Cp(f) (Plasma): 0.0739 µM | inhibition (INH) (Cytochrome P450 1A2): Not Active | Tmax [12]: 2.7 h
SMILES: Cc1c2cc(-n3ccc(OCc4csc(C(F)(F)F)c4)cc3=O)ccc2nn1C1CC1
Activity (Rattus norvegicus [15]): Active | Activity (Rattus norvegicus [16]): 12.2% | Activity (Mus musculus [17]): Non-toxic | Activity (Rattus norvegicus [18]): 3.9% | Activity (Rattus norvegicus [19]): 7.6% | Activity (Rattus norvegicus [20]): 21.5% | Activity (Rattus norvegicus [21]): 23.2% | Activity (Salmonella typhimurium [3]): Non-toxic | Activity (Rattus norvegicus [23]): 30.6% | Activity (Mus musculus [24]): Dose-dependent effect
